The values that follow come from ChEMBL document CHEMBL1811752, “Synthesis and pharmacological characterization of bicyclic triple reuptake inhibitor 3-aryl octahydrocyclopenta[c]pyrrole analogues” (J Med Chem, 2011).

Data set [1] deals with Sodium-dependent noradrenaline transporter (Homo sapiens, UniProt P23975). As to the kind of experiment: Inhibition of norepinephrine reuptake at NET expressed in MDCK cells. The class given is cell-based.
For data set [2], the target named is Sodium-dependent serotonin transporter (Homo sapiens, UniProt P31645). As to the kind of experiment: Inhibition of serotonin reuptake at SERT expressed in HEK293 cells. The class given is cell-based.
Data set [3] addresses Sodium-dependent dopamine transporter (Homo sapiens, UniProt Q01959). As to the kind of experiment: Inhibition of dopamine reuptake at DAT expressed in CHO-K1 cells. The class given is cell-based.
Data set [4] deals with Cytochrome P450 2C19 (Homo sapiens, UniProt P33261). The data set can be described thus: Inhibition of CYP2C19 in human liver microsomes by LC-MS/MS analysis. The class given is ADME, Microsome. Summed up: (§1)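 Human liver microsomes incubated with isoform-specific substrates and compound, typically 0.1–25 μM. Metabolite formation read by LC-MS/MS, […]. IC50 calculated from the decrease in metabolite formation relative to vehicle control.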

Data set [5] deals with Cytochrome P450 3A4 (Homo sapiens, UniProt P08684). The data set can be described thus: Inhibition of CYP3A4 in human liver microsomes by LC-MS/MS analysis. The class given is ADME, Microsome. In a few lines:
as §1

In data set [6] the target is Cytochrome P450 2C9 (Homo sapiens, UniProt P11712). As to the kind of experiment: Inhibition of CYP2C9 in human liver microsomes by LC-MS/MS analysis. The class given is ADME, Microsome. In a few lines:
as §1
A general note: Microsomes from liver hold many membrane-bound enzymes, among them those of drug oxidation.

The nature of data set [7]: Half life in mouse liver microsomes at 3 uM by LC-MS/MS analysis. The class given is ADME, Microsome. In a few lines:
(§2)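 Human or mouse liver microsomes (0.5 mg/mL) incubated with 3 μM compound at 37 °C. Reaction started with NADPH and stopped with methanol containing internal standard. Loss of compound followed over 45 min by LC-MS/MS. Peak area ratio to internal standard plotted against time and the slope of the line taken.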

Data set [8] has as its target Cytochrome P450 2D6 (Homo sapiens, UniProt P10635). The data set can be described thus: Inhibition of CYP2D6 in human liver microsomes by LC-MS/MS analysis. The class given is ADME, Microsome. In a few lines:
as §1

Data set [9] is described as follows: Half life in human liver microsomes at 3 uM by LC-MS/MS analysis. The class given is ADME, Microsome. In a few lines: as §2
For data set [10], the target named is T1, CYP1A (Homo sapiens, UniProt P04798+P05177).
T1 sequence (P04798 whole entry): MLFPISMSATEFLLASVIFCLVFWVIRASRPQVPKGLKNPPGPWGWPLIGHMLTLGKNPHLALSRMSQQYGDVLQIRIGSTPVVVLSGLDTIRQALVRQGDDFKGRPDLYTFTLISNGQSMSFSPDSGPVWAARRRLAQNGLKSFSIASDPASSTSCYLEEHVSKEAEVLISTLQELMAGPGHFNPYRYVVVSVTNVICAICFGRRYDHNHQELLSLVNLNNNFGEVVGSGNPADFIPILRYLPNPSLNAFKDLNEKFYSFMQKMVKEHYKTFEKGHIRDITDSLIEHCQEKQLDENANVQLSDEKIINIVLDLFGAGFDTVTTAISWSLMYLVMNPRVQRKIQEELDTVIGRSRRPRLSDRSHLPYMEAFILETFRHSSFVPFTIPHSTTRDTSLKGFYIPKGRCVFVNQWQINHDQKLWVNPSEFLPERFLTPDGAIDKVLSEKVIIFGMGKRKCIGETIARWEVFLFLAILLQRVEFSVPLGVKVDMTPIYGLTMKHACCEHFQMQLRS
T1 sequence (P05177 whole entry): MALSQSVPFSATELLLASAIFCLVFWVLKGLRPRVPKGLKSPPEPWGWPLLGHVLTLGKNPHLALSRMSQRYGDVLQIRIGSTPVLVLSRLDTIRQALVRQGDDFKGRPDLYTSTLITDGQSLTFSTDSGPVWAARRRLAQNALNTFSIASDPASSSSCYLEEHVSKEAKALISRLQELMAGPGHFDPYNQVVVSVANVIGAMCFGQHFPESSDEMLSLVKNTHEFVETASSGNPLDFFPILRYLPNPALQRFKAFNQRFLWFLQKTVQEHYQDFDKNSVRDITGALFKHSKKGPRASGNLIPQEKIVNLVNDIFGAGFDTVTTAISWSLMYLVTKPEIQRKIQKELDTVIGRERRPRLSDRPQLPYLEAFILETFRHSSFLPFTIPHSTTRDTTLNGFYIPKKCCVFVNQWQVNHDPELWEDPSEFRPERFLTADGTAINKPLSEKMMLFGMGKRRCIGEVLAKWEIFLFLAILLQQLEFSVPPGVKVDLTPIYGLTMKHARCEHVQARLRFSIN
As to the kind of experiment: Inhibition of CYP1A in human liver microsomes by LC-MS/MS analysis. The class given is ADME, Microsome. Summed up:
as §1

Molecules are shown by their SMILES.

Chain of Cytochrome P450 2C19 (P33261 whole entry, canonical isoform): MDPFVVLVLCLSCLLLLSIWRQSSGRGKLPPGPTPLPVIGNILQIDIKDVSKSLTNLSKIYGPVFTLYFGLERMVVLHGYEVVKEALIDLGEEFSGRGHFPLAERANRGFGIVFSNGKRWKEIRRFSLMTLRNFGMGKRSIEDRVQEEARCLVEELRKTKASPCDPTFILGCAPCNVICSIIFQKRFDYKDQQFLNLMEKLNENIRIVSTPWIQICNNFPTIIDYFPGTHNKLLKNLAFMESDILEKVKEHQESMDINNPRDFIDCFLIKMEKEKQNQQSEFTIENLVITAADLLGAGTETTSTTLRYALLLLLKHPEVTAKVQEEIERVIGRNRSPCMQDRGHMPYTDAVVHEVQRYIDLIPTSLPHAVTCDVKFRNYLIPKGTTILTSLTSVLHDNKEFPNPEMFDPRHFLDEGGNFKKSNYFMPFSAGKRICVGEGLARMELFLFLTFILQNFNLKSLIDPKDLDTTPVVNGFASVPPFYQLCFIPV
Chain of Cytochrome P450 3A4 (P08684 whole entry): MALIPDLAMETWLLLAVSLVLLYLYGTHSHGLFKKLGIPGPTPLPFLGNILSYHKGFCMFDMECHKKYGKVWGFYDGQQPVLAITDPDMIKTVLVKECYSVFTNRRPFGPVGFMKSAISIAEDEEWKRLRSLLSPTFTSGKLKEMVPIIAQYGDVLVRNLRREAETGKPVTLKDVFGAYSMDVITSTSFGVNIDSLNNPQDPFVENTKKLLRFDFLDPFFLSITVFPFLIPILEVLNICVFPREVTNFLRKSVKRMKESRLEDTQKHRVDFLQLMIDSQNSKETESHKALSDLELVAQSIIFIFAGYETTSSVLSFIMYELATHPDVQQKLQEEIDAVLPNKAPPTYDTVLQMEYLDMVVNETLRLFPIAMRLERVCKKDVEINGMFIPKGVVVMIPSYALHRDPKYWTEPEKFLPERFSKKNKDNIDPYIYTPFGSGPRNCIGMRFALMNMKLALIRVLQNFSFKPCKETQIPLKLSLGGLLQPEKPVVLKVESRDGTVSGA
Chain of Sodium-dependent serotonin transporter (P31645 whole entry): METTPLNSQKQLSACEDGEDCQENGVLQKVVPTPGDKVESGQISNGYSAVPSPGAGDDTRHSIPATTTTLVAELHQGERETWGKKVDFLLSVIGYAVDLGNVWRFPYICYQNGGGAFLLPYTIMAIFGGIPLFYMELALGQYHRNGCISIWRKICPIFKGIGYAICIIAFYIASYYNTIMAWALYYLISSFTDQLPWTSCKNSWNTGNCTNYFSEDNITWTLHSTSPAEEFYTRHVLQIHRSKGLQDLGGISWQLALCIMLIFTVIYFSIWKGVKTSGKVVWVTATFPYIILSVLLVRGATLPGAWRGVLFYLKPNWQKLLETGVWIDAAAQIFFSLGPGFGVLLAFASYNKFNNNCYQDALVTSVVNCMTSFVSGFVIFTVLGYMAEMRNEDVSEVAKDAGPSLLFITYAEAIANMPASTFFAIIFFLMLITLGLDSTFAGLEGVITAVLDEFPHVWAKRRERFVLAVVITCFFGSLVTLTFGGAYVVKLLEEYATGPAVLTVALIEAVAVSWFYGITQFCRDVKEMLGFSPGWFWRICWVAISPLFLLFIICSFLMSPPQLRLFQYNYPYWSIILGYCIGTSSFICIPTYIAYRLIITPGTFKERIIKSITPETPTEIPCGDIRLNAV
Chain of Sodium-dependent dopamine transporter (Q01959 whole entry, canonical isoform): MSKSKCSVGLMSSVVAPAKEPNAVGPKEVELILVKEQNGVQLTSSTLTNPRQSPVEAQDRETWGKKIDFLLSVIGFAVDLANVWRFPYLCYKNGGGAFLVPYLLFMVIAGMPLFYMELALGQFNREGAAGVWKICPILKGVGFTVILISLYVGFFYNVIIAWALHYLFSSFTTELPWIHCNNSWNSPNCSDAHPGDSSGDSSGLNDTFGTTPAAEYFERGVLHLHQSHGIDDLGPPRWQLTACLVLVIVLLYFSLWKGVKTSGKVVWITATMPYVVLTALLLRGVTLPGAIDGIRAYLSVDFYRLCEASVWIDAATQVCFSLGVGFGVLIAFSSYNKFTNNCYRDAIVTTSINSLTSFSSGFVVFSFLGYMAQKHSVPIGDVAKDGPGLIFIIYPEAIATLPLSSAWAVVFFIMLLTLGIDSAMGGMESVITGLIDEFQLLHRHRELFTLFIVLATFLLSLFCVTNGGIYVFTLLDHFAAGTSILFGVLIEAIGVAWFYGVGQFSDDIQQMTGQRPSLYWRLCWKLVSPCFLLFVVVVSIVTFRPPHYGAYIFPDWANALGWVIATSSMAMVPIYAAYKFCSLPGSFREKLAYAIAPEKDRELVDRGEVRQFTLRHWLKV
Chain of Cytochrome P450 2C9 (P11712 whole entry): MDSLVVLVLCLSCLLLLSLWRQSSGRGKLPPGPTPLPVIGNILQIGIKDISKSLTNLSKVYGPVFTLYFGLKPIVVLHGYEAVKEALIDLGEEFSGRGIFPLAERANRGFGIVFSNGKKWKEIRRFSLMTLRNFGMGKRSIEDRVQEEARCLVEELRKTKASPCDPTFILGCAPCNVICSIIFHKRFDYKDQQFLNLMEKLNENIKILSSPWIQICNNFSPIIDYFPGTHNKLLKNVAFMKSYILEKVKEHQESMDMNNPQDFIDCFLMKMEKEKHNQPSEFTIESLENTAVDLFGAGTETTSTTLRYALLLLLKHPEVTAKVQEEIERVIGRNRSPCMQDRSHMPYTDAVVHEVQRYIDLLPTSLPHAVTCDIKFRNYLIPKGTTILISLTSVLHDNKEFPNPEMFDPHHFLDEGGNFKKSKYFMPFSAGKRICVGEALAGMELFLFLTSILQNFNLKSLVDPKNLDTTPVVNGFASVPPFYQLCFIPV
Chain of Cytochrome P450 2D6 (P10635 whole entry): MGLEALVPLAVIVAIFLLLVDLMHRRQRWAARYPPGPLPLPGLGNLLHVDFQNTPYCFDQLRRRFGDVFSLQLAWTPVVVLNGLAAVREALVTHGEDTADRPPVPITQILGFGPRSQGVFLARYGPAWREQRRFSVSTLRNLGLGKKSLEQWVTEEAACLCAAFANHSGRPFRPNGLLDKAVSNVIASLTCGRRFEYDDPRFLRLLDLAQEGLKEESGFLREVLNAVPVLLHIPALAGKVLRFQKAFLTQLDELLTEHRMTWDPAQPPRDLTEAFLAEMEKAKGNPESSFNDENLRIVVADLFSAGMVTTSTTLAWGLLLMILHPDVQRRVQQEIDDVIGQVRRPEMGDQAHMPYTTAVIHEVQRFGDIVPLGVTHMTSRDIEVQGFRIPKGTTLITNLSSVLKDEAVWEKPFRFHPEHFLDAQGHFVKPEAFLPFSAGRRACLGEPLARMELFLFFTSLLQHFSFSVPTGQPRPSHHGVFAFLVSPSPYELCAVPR
Chain of Sodium-dependent noradrenaline transporter (P23975 whole entry): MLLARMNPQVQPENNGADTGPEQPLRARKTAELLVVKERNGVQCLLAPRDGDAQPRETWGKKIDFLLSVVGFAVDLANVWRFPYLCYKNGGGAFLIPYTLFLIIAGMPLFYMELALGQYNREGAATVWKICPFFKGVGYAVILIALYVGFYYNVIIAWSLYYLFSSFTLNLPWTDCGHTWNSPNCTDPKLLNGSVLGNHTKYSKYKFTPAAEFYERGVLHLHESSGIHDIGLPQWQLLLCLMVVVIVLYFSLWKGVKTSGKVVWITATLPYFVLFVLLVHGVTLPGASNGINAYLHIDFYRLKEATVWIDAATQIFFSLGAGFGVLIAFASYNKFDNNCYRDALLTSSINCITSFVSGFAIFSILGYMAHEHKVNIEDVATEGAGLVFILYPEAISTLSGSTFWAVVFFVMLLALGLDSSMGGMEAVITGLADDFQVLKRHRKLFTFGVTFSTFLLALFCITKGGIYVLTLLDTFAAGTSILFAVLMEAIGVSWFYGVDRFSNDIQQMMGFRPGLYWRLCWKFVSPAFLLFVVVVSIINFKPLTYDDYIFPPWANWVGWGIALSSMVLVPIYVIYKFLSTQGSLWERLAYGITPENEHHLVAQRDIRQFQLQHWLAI

As a reminder, the IC50 is the point on the concentration scale where inhibition reaches its midpoint. For the compound `CN1C[C@@H]2CCCC[C@]2(c2cccc3ccccc23)C1`, the IC50 in [1] was above 10000 nM; in [2] it was 977 nM; in data set [3] it was 3310 nM.
For `CN1C[C@H]2CCCC[C@@]2(c2cccc3ccccc23)C1`, the IC50 is 204 nM in data set [1], 33.1 nM in data set [2] and 2450 nM in data set [3].
Consider `Clc1ccc([C@]23CCCC[C@H]2CNC3)cc1Cl` (racemic), for which the IC50 in data set [1] was 112 nM; in [2], 115 nM; in data set [3] it was 204 nM.
Take `CN1C[C@@H]2CCCC[C@]2(c2ccc(F)c(F)c2)C1` (racemic): the concentration for half-maximal inhibition (IC50) in data set [1] is 2340 nM; in data set [2], 1230 nM; in data set [3], 417 nM.
The matching figures for `COc1ccc([C@]23CCCC[C@H]2CN(C)C3)cc1` (racemic): 14100 nM, 129 nM and 1000 nM.
The matching figures for `Clc1ccc(C[C@]23CCCC[C@H]2CNC3)cc1Cl`: 5370 nM, 661 nM and 501 nM.
`COc1cccc([C@]23CCCC[C@H]2CN(C)C3)c1` (racemic): the IC50 was 2450 nM in data set [1], 148 nM in data set [2] and 3390 nM in data set [3].
What is called half-life is the time needed for the level to fall by half in the phase considered. In the case of `c1ccc2cc([C@]34CCC[C@H]3CNC4)ccc2c1`, the IC50 in data set [4] is above 25 µM; in data set [5], 2.65 µM; in [6] it was above 25 µM; in [8] it was 9.42 µM; in data set [1], 14.1 nM; in data set [10], 4130 nM. Further, the IC50 in data set [2] was 13.5 nM; in data set [3], 33.9 nM. For the same compound, the half-life at 3 µM came out at 26 min in data set [7] and 25 min in [9].
Take `Clc1ccc([C@]23CCCC[C@@H]2CNC3)cc1Cl` (racemic; 19b): the IC50 in data set [1] is 2140 nM; in [2] it was 1910 nM; in [3], 457 nM.
The matching figures for `COc1ccc([C@]23CCCC[C@H]2CN(C)C3)cc1OC` (racemic): 5890 nM, 34.7 nM and 9770 nM.
In the same order, the values of `CN1C[C@@H]2CCCC[C@]2(c2ccc3ccccc3c2)C1` (racemic) are 537 nM, 4.79 nM and 20.4 nM.
`Clc1ccc(C[C@@]23CCCC[C@@H]2CNC3)cc1Cl`: the half-life at 3 µM in data set [7] and in data set [9] was above 300 min each time. The IC50 in data set [8] is below 0.05 µM; in data set [1] it was 2950 nM; in data set [2], 49 nM; in data set [3], 158 nM.
On to `CN1C[C@@H]2CCC[C@]2(c2ccc(F)c(F)c2)C1` (racemic), for which the IC50 in data set [1] is 6460 nM; in data set [2], 1100 nM; in data set [3], 2820 nM.
The matching figures for `CN1C[C@@H]2CCCC[C@]2(c2ccccc2)C1` (racemic): 562 nM, 724 nM and 1580 nM.
As to `CN1C[C@@H]2CCC[C@]2(c2ccc3ccccc3c2)C1`, the half-life at 3 µM in [7] was 18 min; in data set [9], 36 min. In addition, the IC50 was 2.61 µM in data set [8], 209 nM in data set [1], 2.29 nM in data set [2] and 182 nM in data set [3].
In the case of `CN1C[C@@H]2CCC[C@]2(c2ccc(Cl)c(Cl)c2)C1` (single isomer, unassigned), the IC50 in [4] was 2.22 µM; in data set [5] it was 12.7 µM; in data set [6], 9.83 µM; in data set [8], 4.35 µM; in data set [1], 95.5 nM; in [10], 1490 nM. For the same compound, the 50% inhibitory concentration (IC50) in data set [2] is 83.2 nM; in data set [3], 47.9 nM. Also, the half-life at 3 µM in data set [7] is 27 min; in data set [9], 28 min.
For `CN1C[C@H]2CCC[C@@]2(c2ccc3ccccc3c2)C1`, the half-life at 3 µM in data set [7] is 18 min; in [9], 19 min. In addition, the IC50 was 12.8 µM in data set [8], 191 nM in data set [1], 14.5 nM in data set [2] and 28.8 nM in data set [3].
Take `CN1C[C@@H]2CCC[C@]2(c2ccc3ccccc3c2)C1` (racemic): the IC50 in data set [1] is 468 nM; in [2], 3.55 nM; in [3], 100 nM.
`c1ccc2cc([C@@]34CCC[C@@H]3CNC4)ccc2c1`: the IC50 in data set [4] was 7.19 µM; in data set [5], 10.7 µM; in data set [6] it was 14.4 µM; in [8], 10.8 µM; in data set [1], 60.3 nM; in data set [10], 710 nM. For the same compound, the half-inhibitory concentration (IC50) in data set [2] was 120 nM; in data set [3], 30.2 nM. Besides, the half-life at 3 µM in data set [7] was 56 min; in data set [9], 28 min.
Regarding `CN1C[C@@H]2CCCC[C@]2(Cc2ccc(Cl)c(Cl)c2)C1` (stereo in doubt), the values for the concentration for half-maximal inhibition (IC50) in [1], in [2] and in [3] were 4470 nM, 339 nM and 490 nM, respectively.
With `CN1C[C@@H]2CCC[C@]2(c2cc(Cl)cc(Cl)c2)C1` (racemic), the IC50 in [1] is 4270 nM; in [2], 331 nM; in data set [3], 9770 nM.
The matching figures for `COc1ccc([C@]23CCC[C@H]2CN(C)C3)cc1` (racemic): above 10000 nM, 4.47 nM and above 10000 nM.
For `CN1C[C@H]2CCCC[C@@]2(Cc2ccc(Cl)c(Cl)c2)C1` (stereo in doubt), the values for the half-life at 3 µM in data set [7] and in [9] were 25 min and 121 min, respectively. Moreover, the IC50 in data set [8] was below 0.05 µM; in [1] it was 3800 nM; in data set [2], 5.5 nM; in data set [3] it was 479 nM.
With `COc1cccc([C@]23CCC[C@H]2CN(C)C3)c1` (racemic), the IC50 was above 10000 nM in [1], 692 nM in data set [2] and above 10000 nM in data set [3].
As for `CN1C[C@@H]2CCCC[C@]2(c2ccc3ccccc3c2)C1`, the figures for the half-life at 3 µM in data set [7] and in [9] were 18 min and 46 min, respectively. For the same compound, the IC50 in data set [8] is 0.56 µM; in data set [1], 724 nM; in data set [2] it was 6.92 nM; in data set [3], 309 nM.
On to `CN1C[C@@H]2CCCC[C@]2(c2ccc(Cl)cc2Cl)C1` (racemic), for which the IC50 in data set [1] is 912 nM; in data set [2], 347 nM; in data set [3], 1290 nM.
The matching figures for `CN1C[C@@H]2CCCC[C@]2(c2cccc3ccccc23)C1` (racemic): 417 nM, 162 nM and 1320 nM.
As for `CN1C[C@H]2CCCC[C@@]2(c2ccc3ccccc3c2)C1`, the half-life at 3 µM amounted to 7 min in data set [7] and 17 min in data set [9]. Further, the IC50 was 13.6 µM in data set [8], 537 nM in data set [1], 12.6 nM in data set [2] and 61.7 nM in [3].
Consider `CN1C[C@@H]2CCC[C@]2(c2ccc(Cl)c(Cl)c2)C1` (racemic), for which the values for the IC50 in [1], in data set [2] and in [3] were 24 nM, 8.91 nM and 67.6 nM, respectively.
In the same order, the values of `Clc1ccc([C@]23CCCC[C@@H]2CNC3)cc1Cl` (racemic; 19a) are 6030 nM, 1820 nM and 1020 nM.
